Laboratory results: ChEMBL document CHEMBL1123563, “New antifilarial agents. 1. Epoxy sulfonamides and ethynesulfonamides” (J Med Chem, 1987)
pEC50: −log10 of the molar value. The source made the active and inactive calls.

What was measured:
[1] = tested on: molinema dessetae; assay: Effective concentration of compound necessary to kill 90% of infective larvae of Molinema dessetae after 7 days was determined in vitro; Value ranges from 20-100; type: functional
Procedure, shortened: (§1)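 Infective larvae from the intermediate host were decontaminated and held 20 per 1.5 mL in a biphasic medium: L929 feeder layer with RPMI and fetal calf serum (90:10), plus penicillin and streptomycin. Compound solutions at several concentrations were made in DMSO, and 10 μL of each was added. After 7 days, survival was corrected by control, in duplicate runs. EC ranges are given in μM.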

[2] = Effective concentration of compound necessary to kill 50% of infective larvae of Molinema dessetae after 7 days was determined in vitro; Value ranges from 20-100; type: functional; procedure, shortened: as §1
[3] = tested on: molinema dessetae; assay: Antifilarial activity against Molinema dessetae in vivo against male adult worms at a dose of 10 mg/kg subcutaneously once a day for 5 days; Active; type: functional, organism-based; set-up: dose 10 mg/kg
Procedure, shortened: (§2)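 Proechimys oris of both sexes were each infected with 200 infective larvae dissected from Aedes aegypti mosquitoes. Microfilaremia was checked, and the rodents were treated 150–180 days post-infection. Compound was given subcutaneously as a 1% carboxymethylcellulose suspension once daily for 5 consecutive days. Microfilaremia was followed for 6 weeks, then adult male and female worms were counted at autopsy. A compound was scored active if no males and ≤1.6 females were found (p = 0.12).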

[4] = tested on: molinema dessetae; assay: Antifilarial activity against Molinema dessetae in vivo against female adult worms at a dose of 10 mg/kg subcutaneously once a day for 5 days; Active; type: functional, organism-based; set-up: dose 10 mg/kg; procedure, shortened: as §2
[5] = Antifilarial activity against Molinema dessetae in vivo in Proechimys oris the natural host at a dose of 10 mg/kg subcutaneously once a day for 5 days. Value is expressed as number of infected P. oris.; type: functional; settings: route subcutaneous; procedure, shortened: as §2
[6] = tested on: molinema dessetae; assay: Antifilarial activity against Molinema dessetae in vivo against male adult worms at a dose of 100 mg/kg subcutaneously once a day for 5 days; Inactive; type: functional, organism-based; set-up: dose 100 mg/kg; procedure, shortened: as §2
[7] = tested on: molinema dessetae; assay: Antifilarial activity against Molinema dessetae in vivo against female adult worms at a dose of 100 mg/kg subcutaneously once a day for 5 days; Inactive; type: functional, organism-based; set-up: dose 100 mg/kg; procedure, shortened: as §2
[8] = tested on: molinema dessetae; assay: Effective concentration of compound necessary to kill 90% of infective larvae of Molinema dessetae after 7 days was determined in vitro; Value ranges from 100-500; type: functional; procedure, shortened: as §1
[9] = Antifilarial activity against Molinema dessetae in vivo in Proechimys oris the natural host at a dose of 100 mg/kg subcutaneously once a day for 5 days. Value is expressed as number of infected P. oris.; type: functional; settings: route subcutaneous; procedure, shortened: as §2
[10] = tested on: molinema dessetae; assay: Antifilarial activity against Molinema dessetae in vivo against female adult worms at a dose of 200 mg/kg subcutaneously once a day for 5 days; Inactive; type: functional, organism-based; set-up: dose 200 mg/kg; procedure, shortened: as §2
[11] = Antifilarial activity against Molinema dessetae in vivo in Proechimys oris the natural host at a dose of 200 mg/kg subcutaneously once a day for 5 days. Value is expressed as number of infected P. oris.; type: functional; settings: route subcutaneous; procedure, shortened: as §2
[12] = Effective concentration of compound necessary to kill 50% of infective larvae of Molinema dessetae after 7 days was determined in vitro; type: functional
[13] = tested on: molinema dessetae; assay: Antifilarial activity against Molinema dessetae in vivo against male adult worms at a dose of 200 mg/kg subcutaneously once a day for 5 days; Inactive; type: functional, organism-based; set-up: dose 200 mg/kg; procedure, shortened: as §2
[14] = tested on: molinema dessetae;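 further: in vitro assay on infective-stage larvae, EC90 being the concentration lethal to 90% of larvae after 7 days of exposure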
[15] = tested on: molinema dessetae; assay: Antifilarial activity against Molinema dessetae in vivo against male adult worms at a dose of 200 mg/kg subcutaneously once a day for 5 days; Active; type: functional, organism-based; set-up: dose 200 mg/kg; procedure, shortened: as §2
[16] = tested on: molinema dessetae; assay: Antifilarial activity against Molinema dessetae in vivo against female adult worms at a dose of 200 mg/kg subcutaneously once a day for 5 days; Active; type: functional, organism-based; set-up: dose 200 mg/kg; procedure, shortened: as §2
[17] = Effective concentration of compound necessary to kill 50% of infective larvae of Molinema dessetae after 7 days was determined in vitro; Value ranges from 100-500; type: functional; procedure, shortened: as §1
[18] = tested on: molinema dessetae; assay: Antifilarial activity against Molinema dessetae in vivo against male adult worms at a dose of 100 mg/kg subcutaneously once a day for 5 days; Active; type: functional, organism-based; set-up: dose 100 mg/kg; procedure, shortened: as §2
[19] = tested on: molinema dessetae; assay: Antifilarial activity against Molinema dessetae in vivo against female adult worms at a dose of 100 mg/kg subcutaneously once a day for 5 days; Active; type: functional, organism-based; set-up: dose 100 mg/kg; procedure, shortened: as §2

Row | EC90 [14] | Compound | pEC50 [2] | Activity [10] | Activity [11] | pEC50 [12] | Activity [13] | other results
1 |  | CN1CCN(S(=O)(=O)[C@@H]2O[C@H]2c2ccccc2)CC1 | 4.00 |  |  |  |  | EC90 [1]: 100 µM; Activity [3]: Active; Activity [4]: Active; Activity [5]: 4
2 |  | CN1CCN(S(=O)(=O)[C@@H]2O[C@@H]2c2ccccc2)CC1 | 4.00 |  |  |  |  | Activity [6]: inactive; Activity [7]: inactive; EC90 [8]: 500 µM; Activity [9]: 2
3 | < 20 µM | CN1CCN(S(=O)(=O)C#Cc2ccccc2)CC1 |  | inactive | 1 | > 4.70 | inactive | 
4 |  | O=S(=O)(C1OC1c1ccc(Cl)c(Cl)c1)N1CCOCC1 (centres undefined) |  |  | 2 | > 4.70 |  | EC90 [1]: 100 µM; Activity [15]: Active; Activity [16]: Active
5 | > 500 µM | C[C@@H]1O[C@H]1S(=O)(=O)N1CCOCC1 |  | inactive | 2 | < 3.30 | inactive | 
6 |  | O=S(=O)(C1OC1c1ccc(Cl)cc1)N1CCOCC1 (centres undefined) | 4.00 | inactive | 2 |  | inactive | EC90 [8]: 500 µM
7 | > 500 µM | CN(C)S(=O)(=O)C#Cc1ccccc1 |  | inactive | 2 |  |  | Activity [15]: Active; pEC50 [17]: 3.30
8 | > 500 µM | O=S(=O)(/C=C/c1ccccc1)N1CCOCC1 |  | inactive | 2 | < 3.30 | inactive | 
9 | > 500 µM | O=S(=O)(/C=C\c1ccccc1)N1CCOCC1 |  |  |  |  |  | pEC50 [17]: 3.30
10 |  | CC1OC1S(=O)(=O)N(C)C (centres undefined) | 4.00 | inactive | 2 |  | inactive | EC90 [8]: 500 µM
11 |  | Cc1ccc(C2OC2S(=O)(=O)N2CCN(C)CC2)cc1 (centres undefined) | 4.00 | inactive | 2 |  | inactive | EC90 [8]: 500 µM
12 |  | IVERMECTIN |  |  |  | > 4.70 |  | 
13 | > 500 µM | C[C@H]1O[C@H]1S(=O)(=O)N1CCOCC1 |  |  |  |  |  | pEC50 [17]: 3.30
14 |  | CCCCCCc1ccc(C2OC2S(=O)(=O)N2CCOCC2)cc1 (centres undefined) |  | inactive | 1 |  | inactive | 
15 |  | O=S(=O)(C1OC1c1ccccc1)N1CCN(c2ccccc2)CC1 (centres undefined) | 4.00 |  |  |  |  | EC90 [1]: 100 µM; Activity [6]: inactive; Activity [7]: inactive; Activity [9]: 2
16 |  | O=S(=O)([C@@H]1O[C@H]1c1ccccc1)N1CCOCC1 | 4.00 |  |  |  |  | EC90 [1]: 100 µM; Activity [18]: Active; Activity [19]: Active; Activity [9]: 3
17 |  | CN(C)S(=O)(=O)[C@@H]1O[C@@H]1c1ccccc1 |  |  |  |  |  | pEC50 [17]: 3.30; EC90 [8]: 500 µM
18 | > 500 µM | C[C@]1(c2ccccc2)O[C@@H]1S(=O)(=O)N1CCOCC1 |  | inactive | 2 | < 3.30 | inactive | 
19 |  | CN(C)S(=O)(=O)/C=C\c1ccccc1 |  |  |  |  |  | pEC50 [17]: 3.30; EC90 [8]: 500 µM
20 | > 500 µM | CN1CCN(CC(=O)c2ccccc2)CC1 |  |  |  | < 3.30 |  | Activity [6]: inactive; Activity [7]: inactive; Activity [9]: 1

Row | Compound | EC90 [14] | pEC50 [2] | Activity [10] | Activity [11] | pEC50 [12] | Activity [13] | other results
21 | C1COCCN1 [MORPHOLINE] | > 500 µM |  |  |  | < 3.30 |  | 
